This passage reports ΔTm and IC50 results from ChEMBL document CHEMBL1156540, “Remarkable DNA binding affinity and potential anticancer activity of pyrrolo[2,1-c][1,4]benzodiazepine-naphthalimide conjugates linked through piperazine side-armed alkane spacers” (Bioorg Med Chem, 2008).

One assay has as its system DNA. The assay can be described thus: Binding affinity to calf thymus DNA assessed as helix melting temperature at 20 uM after 18 hrs by thermal denaturation assay. The assay is classed as nucleic-acid assay. The conditions noted are these: Bos taurus. Summed up: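 Calf thymus duplex DNA (100 µM in phosphate) with ligand at 20 µM (1:5 ligand/DNA molar ratio), added from concentrated DMSO stock into 10 mM sodium phosphate, 1 mM EDTA, pH 7.00. Incubated at 37 °C before melting. Absorbance followed at 260 nm while heating 1 °C/min over 40–95 °C. Tm taken from maxima of d(A260)/dT derivative plots; ΔTm relative to DNA alone.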

The test system of a further assay is HOP-62. Kind of assay: Cytotoxicity against human Hop62 cells by SRB assay. Type of assay: functional, cell-based. In outline: (§1)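 Human tumour lines given dose–response treatment, with growth or viability estimated by sulforhodamine B protein staining. IC50 is the dose giving 50% growth inhibition versus untreated controls, read from IC50 graphs. Triplicate wells; each experiment repeated three times.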

The subject of a further assay is SiHa. Kind of assay: Cytotoxicity against human SiHa cells by SRB assay. Type of assay: functional, cell-based. Summed up:
as §1
A general note: In SRB staining, fixed cells bind dye roughly in proportion to their protein.

A further assay deals with MCF7. Kind of assay: Cytotoxicity against human MCF7 cells by SRB assay. Type of assay: functional, cell-based. Summed up:
as §1

A further assay deals with ZR-75-1. Kind of assay: Cytotoxicity against human ZR751 cells by SRB assay. Type of assay: functional, cell-based. Summed up:
as §1

In a further assay the test system is PC-3. The assay can be described thus: Cytotoxicity against human PC3 cells by SRB assay. The assay is classed as functional, cell-based. In outline:
as §1

For a further assay, the system named is COLO 205. The assay can be described thus: Cytotoxicity against human Colo205 cells by SRB assay. The assay is classed as functional, cell-based. In outline:
as §1

For a further assay, the system named is A2780. Kind of assay: Cytotoxicity against human A2780 cells by SRB assay. The assay is classed as functional, cell-based. In outline:
as §1

As for `COc1cc2c(cc1O)N=C[C@@H]1CCCN1C2=O`, the ΔTm – broadly, the shift of the melting midpoint relative to a reference – with DNA turned out to be 0.7 °C.

As to `COc1cc2c(cc1OCCCCN1CCN(CCCCN3C(=O)c4cccc5cccc(c45)C3=O)CC1)N=C[C@@H]1CCCN1C2=O`, the ΔTm in the assay with DNA came to 20.8 °C.

In the case of `COc1cc2c(cc1OCCN1CCN(CCN3C(=O)c4cccc5cccc(c45)C3=O)CC1)N=C[C@@H]1CCCN1C2=O`, the ΔTm with DNA was determined as 22.7 °C. The IC50 – broadly, the concentration at which inhibition is half-maximal – in the assay with HOP-62 was 1200 nM; with SiHa, 1000 nM; with MCF7, 1400 nM; with ZR-75-1 it was less than 1000 nM; in the assay with PC-3 it was 800 nM; in the assay with COLO 205, 1600 nM. The IC50 in the assay on A2780 was found to be 500 nM.

In the case of `COc1cccc2c1C(=O)c1c(O)c3c(c(O)c1C2=O)C[C@@](O)(C(=O)CO)C[C@@H]3O[C@H]1C[C@H](N)[C@H](O)[C@H](C)O1` [DOXORUBICIN], in the assay on MCF7, the IC50 came out at 500 nM.

Turning to `COc1cc2c(cc1OCCCN1CCN(CCCN3C(=O)c4cccc5cccc(c45)C3=O)CC1)N=C[C@@H]1CCCN1C2=O`, in the assay with DNA, the ΔTm was found to be 12.9 °C.

For `COc1cc2c(cc1OCCCCN1CCN(CCN3C(=O)c4cccc5cccc(c45)C3=O)CC1)N=C[C@@H]1CCCN1C2=O`, the ΔTm in the assay with DNA amounted to 23.9 °C. In addition, the IC50 with HOP-62 was less than 1000 nM; in the assay with SiHa, 800 nM; in the assay on MCF7, 500 nM; with ZR-75-1 it was less than 1000 nM; in the assay on PC-3 it was 500 nM; in the assay with COLO 205 it was 500 nM. The compound further came in with an IC50 in the assay with A2780 of 600 nM.

Consider `COc1cc2c(cc1OCCCN1CCN(CCN3C(=O)c4cccc5cccc(c45)C3=O)CC1)N=C[C@@H]1CCCN1C2=O`, for which the ΔTm in the assay on DNA was 26.5 °C. The half-inhibitory concentration (IC50) in the assay with HOP-62 is less than 1000 nM; with SiHa, 700 nM; with MCF7, 500 nM; with ZR-75-1, less than 1000 nM; in the assay with PC-3, 500 nM; with COLO 205, 500 nM. Moreover, inhibition in the assay with A2780 was half-maximal at 500 nM (IC50).

`COc1cc2c(cc1OCCCOc1cc3c(cc1OC)C(=O)N1CCC[C@H]1C=N3)N=C[C@@H]1CCCN1C2=O`: in the assay on DNA, the ΔTm was determined as 15.1 °C.
